Measured values reported in the RNAGym collection of RNA variant scans (doi:10.1038/s41586-018-0170-7).

B1: tRNA (parent)
chain: GUUCCGUUGGCGUAAUGGUAACGCGUCUCCCUCCUAAGGAGAAGACUGCGGGUUCGAGUCCCGUACGGAACG

Variants of: B1
Test: yeast fitness, log relative to wild type (ln ratio); higher = fitter; tRNA-Arg(CCU), competitive growth, 37 C, 1 M NaCl
Summary of the method: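 Fitness is the natural log of each genotype's generations divided by the wild type's. Generations were derived as OD-scaled log2 output/input frequency from 125 bp paired-end Illumina counts, weighting replicates by inverse variance. Pools of the tRNA-Arg(CCU) variant library, on a HIS3 centromeric plasmid in BY4742 lacking the chromosomal gene, grew ~6.5 generations (~26.5 h) in SC-HIS 1M NaCl at 37 °C after 4 generations in SC-HIS at 30 °C.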

Variant	yeast fitness (ln)
U2G G6U C27U C46U C66U A70U	-0.106
U2G G6U C27U C71U	-0.218
U2G G6U C66A A69G A70G	-0.25
A43C C66U A70G	-0.0981
G1A U2C G6A C66U A69G A70G	-0.0913
G6A C27U A43C C46U C66A A70G	-0.191
G6U C46U A69G C71U	-0.194
G1A U2G G6A C46U C66U C71U	-0.301
G6U C27U A43C C46U C66U A69G A70G C71U	-0.444
G1A G6A C27U C46U C66U A70U C71U	-0.478
G1A G6A C27U C46U C66U A70G	-0.236
G1A C46U C66U A69G A70G	-0.134
G1A U2C G6A C27U C66U A70G C71U	-0.0371
G1A U2G G6U A43C C46U C66A A70G	-0.178
G1A G6A A43C A69G A70G	-0.301
U2C C27U C46U C66U A69G A70G C71U	-0.281
U2C G6A A43C C66U A69G A70U C71U	-0.366
G1A G6U A69G A70G C71U	-0.247
G1A U2C A43C C46U C66U A70G C71U	-0.0729
G6A A43C C46U C66A A69G A70G C71U	-0.207
G6A C27U C46U C66U C71U	-0.0799
C27U A43C C66A C71U	-0.275
G1A U2C C27U C46U C66U A69G A70G	-0.11
G1A C27U C66A A69G A70G C71U	-0.325

Variant	yeast fitness (ln)
U2G G6A C27U A43C A69G A70U	-0.279
U2C G6U A43C C66U A69G C71U	-0.454
G1A C27U A43C C66U A69G A70U	-0.325
G1A U2G C46U C66U A69G A70U	-0.128
U2C C27U C46U A69G	-0.319
U2G G6A A43C C46U	-0.0442
U2G C27U C46U C66U A70U	-0.0345
U2C G6U C27U C46U C66U A70G	-0.0763
G1A C66U A69G A70U C71U	-0.364
U2G G6A C46U C66U	-0.0595
G1A G6A C27U C46U C66U	-0.421
U2G G6A C27U A43C C46U C66A A70G C71U	-0.19
U2G C46U C66A	-0.0933
G1A U2G G6U C46U C66A A70G C71U	-0.511
G1A U2C G6A A43C C46U A70U C71U	-0.0375
U2C G6A C66A A70G C71U	-0.286
U2G C27U C46U C66A	-0.0734
U2G G6U A43C C66U A70U	-0.279
U2C A43C C46U A70U	-0.0182
U2G G6A C27U C46U A70U C71U	-0.143
G1A G6A A43C C46U A70U	-0.206
G6A C27U C46U C66U A69G A70G	-0.213
U2G G6U C27U A43C C46U C66A A69G A70G	-0.187
G1A G6A C27U A43C C66A A70G C71U	-0.267

Variant	yeast fitness (ln)
G1A U2C G6U C27U A43C A69G A70U C71U	-0.282
G1A U2G G6A C46U C66A A70U	-0.189
G1A U2G C27U A69G A70G C71U	-0.241
U2C G6A C27U C46U C71U	-0.119
G1A U2C A43C C46U C71U	-0.0678
A43C C46U C66A A69G C71U	-0.26
G1A U2G C46U C66A C71U	-0.0962
U2G G6U C27U C66A	-0.0883
U2G G6A A43C C66A A70U	-0.12
G1A U2C G6U C46U C66U A70G	-0.265
U2G C27U C46U A69G A70U	-0.0139
G6U C66A A69G A70U	-0.291
G1A U2C G6U C27U C46U A70U C71U	-0.13
G1A U2G G6A C27U A43C C46U	-0.242
U2C A43C C46U A69G A70U C71U	-0.307
G1A U2G A43C C46U C66A	-0.156
U2G A43C C46U C66A C71U	-0.148
G1A U2G C27U C46U A69G A70U C71U	-0.18
G6U A43C C66A	-0.0198
G1A U2G G6A A43C C46U A70G	-0.163
G1A U2C G6U A70U C71U	-0.158
G1A C66U A69G A70U	-0.174
G6A C27U A43C C46U A70G C71U	-0.25
U2G C46U C66A A70U C71U	-0.0966

Variant	yeast fitness (ln)
G1A U2C G6A A43C C46U C66U A70U	-0.0467
G6U C27U A43C C46U C66A A69G A70U C71U	-0.611
U2G C27U A43C A70U	-0.0184
G1A G6A C27U A69G A70G	-0.342
G1A U2G G6A C27U C66U A70G	-0.349
G1A U2G G6A C27U A43C A70G C71U	-0.344
G1A U2C G6U C27U A43C A70U	-0.14
U2G G6A C27U A69G C71U	-0.268
G1A U2G G6U C27U C46U A70U C71U	-0.242
U2G C27U A43C A70U C71U	-0.235
U2C G6U A43C C46U A70G	-0.113
G1A U2C C66U A70G	-0.297
G6A C46U C66U C71U	-0.0146
U2G G6A A69G A70G	-0.139
G1A U2G G6A A43C C46U A69G A70G C71U	-0.303
G1A C27U A43C C46U C66U A69G A70G C71U	-0.347
G1A U2C G6U A43C A70U C71U	-0.195
U2G G6A A43C C46U C71U	-0.151
G6A C27U A43C C46U C66U A69G C71U	-0.307
U2G G6A C46U C66U A70U	-0.000351
U2C G6A C27U C46U C66U A69G A70U C71U	-0.289
U2G G6A C46U A69G A70G	-0.115
G1A U2G G6U C27U A43C C46U C66U A70G C71U	-0.466
G1A U2G C27U A69G A70U	-0.188

Variant	yeast fitness (ln)
G6A C27U A43C C46U A69G A70U	-0.16
G6U C46U C66U	-0.0169
G1A G6A A43C C46U A69G C71U	-0.194
C66A A69G A70G C71U	-0.0757
U2G G6U C27U A43C C46U A70U	-0.156
U2G A69G	-0.112
U2G G6A C27U C46U C66A A70G C71U	-0.221
G1A G6A A43C C46U C66U A70U	-0.24
U2G G6U C27U A43C C46U C66A A70U C71U	-0.629
G1A U2C G6A C27U A43C C66U A69G A70G C71U	-0.255
G1A U2G A43C C46U C66U A70G C71U	-0.243
U2G G6U A43C A69G A70G C71U	-0.28
U2G C66A A69G A70U	-0.131
G1A U2C G6A A43C C46U C66U A69G A70U	-0.0607
G1A A43C C66U A70U C71U	-0.25
G1A U2C C46U C66U A70G C71U	-0.01
G1A U2G C27U C46U C66A C71U	-0.0936
G6U C66U A69G A70U C71U	-0.481
U2G G6U C66U A69G A70G	-0.251
G1A C27U C46U A69G	-0.304
G6U C66A A69G A70G	-0.0205
G6A C27U A43C A69G A70U	-0.345
G1A U2C G6U C27U A70G C71U	-0.212
G6U C66A A70G	-0.0102

Variant	yeast fitness (ln)
G1A G6A C46U C66U	-0.072
G1A U2C G6A C27U A43C	-0.0863
G1A U2C C27U A43C C46U C66U A70U	-0.0712
U2G G6A A43C C66A A70G	-0.187
U2G G6A C27U A43C C46U C66A A70G	-0.132
U2G C27U A43C C66U A69G A70G	-0.348
U2G C46U C71U	-0.0759
A43C C66A A70U	-0.0764
G1A G6U C27U A43C A69G A70U C71U	-0.58
U2C C27U C46U C71U	-0.268
U2C G6U A43C A70U C71U	-0.198
G6U C27U A43C C46U C66A A69G A70U	-0.462
G1A U2G G6U C27U C46U A70G C71U	-0.368
U2G G6U A43C C46U C66A A69G A70U	-0.0302
U2G C66A A70U	-0.157
C27U C46U C66U A70U C71U	-0.197
G6A C27U A43C A70G C71U	-0.304
U2G G6A C27U A70G	-0.112
G1A G6A C27U C66U C71U	-0.0761
U2C A43C A70U	-0.0907
U2C C27U A43C C46U C66A A70G	-0.0421
C27U C66A A70U C71U	-0.182
G1A U2G G6U C27U A43C C66U A70U C71U	-0.429
G1A C46U C66A A70U C71U	-0.171

Variant	yeast fitness (ln)
A43C C46U C66A A70U	-0.0196
U2C G6A A43C C46U C66A A70G	-0.123
U2G G6U A43C	-0.129
G1A U2C C27U A43C C46U C66A A70G	-0.102
U2C G6A C27U C71U	-0.212
U2G C27U A43C	-0.0611
U2C C27U C66U A69G A70G C71U	-0.529
U2C G6A A69G A70G C71U	-0.394
G6A A43C C46U A69G A70U	-0.124
U2C G6U C46U A69G A70U C71U	-0.216
G6A A43C C46U C66A A70U C71U	-0.312
G6U C27U C46U A69G A70G C71U	-0.342
G6U C27U A43C C66A A69G A70U	-0.282
U2C A43C C66U A70U	-0.0776
U2C A43C C46U C66U A69G C71U	-0.25
G1A U2C C46U A69G A70U	-0.016
U2G G6U C27U A43C C66A A70U C71U	-0.445
A43C A70G C71U	-0.164
G1A C27U C46U A69G A70U	-0.118
U2C C46U C66U A69G	-0.224
U2C G6A C27U A43C C66U A69G A70U	-0.33
U2C G6A C27U C46U C66U	-0.136
G1A G6A C46U C66A A70U C71U	-0.15
